Some results are limits rather than exact numbers.

Experimental findings from ChEMBL document CHEMBL3861950, “Design, synthesis and evaluation of novel 19F magnetic resonance sensitive protein tyrosine phosphatase inhibitors” (Medchemcomm, 2016) are described below.

Experiment [1] concerns the target T1, Tyrosine-protein phosphatase non-receptor type 11 (Homo sapiens, UniProt Q06124).
T1 sequence (Q06124 whole entry): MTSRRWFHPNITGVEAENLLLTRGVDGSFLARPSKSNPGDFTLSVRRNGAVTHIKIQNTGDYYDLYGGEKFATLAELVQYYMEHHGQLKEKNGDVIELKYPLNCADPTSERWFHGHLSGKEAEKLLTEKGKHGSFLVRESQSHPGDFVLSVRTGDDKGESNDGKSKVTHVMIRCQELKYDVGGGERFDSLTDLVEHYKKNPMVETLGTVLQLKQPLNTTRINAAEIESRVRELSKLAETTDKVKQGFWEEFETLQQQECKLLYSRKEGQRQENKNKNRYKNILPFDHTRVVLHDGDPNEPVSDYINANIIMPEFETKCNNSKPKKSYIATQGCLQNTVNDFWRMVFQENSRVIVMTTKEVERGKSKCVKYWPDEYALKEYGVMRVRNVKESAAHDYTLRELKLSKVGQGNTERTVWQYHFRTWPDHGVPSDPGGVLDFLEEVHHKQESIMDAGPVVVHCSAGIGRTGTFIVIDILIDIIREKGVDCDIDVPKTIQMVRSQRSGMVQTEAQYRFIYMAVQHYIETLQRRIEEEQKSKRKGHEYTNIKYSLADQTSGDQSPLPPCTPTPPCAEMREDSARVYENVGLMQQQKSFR
The experiment in a line: Inhibition of recombinant SHP2 (unknown origin) using pNPP as substrate by spectrophotometric method. In outline: (§1)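 Recombinant PTP prepared in-house, assayed with pNPP substrate in 50 mM 3,3-dimethylglutarate buffer pH 7.0 containing 1 mM EDTA and 150 mM NaCl at 25 °C, in 96-well format. p-Nitrophenol product was quantified by absorbance at 405 nm. Non-enzymatic pNPP hydrolysis was corrected using a no-enzyme control.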

Experiment [2] can be described thus: Inhibition of recombinant Mycobacterium tuberculosis PTPB using pNPP as substrate by spectrophotometric method. The method, boiled down:
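Recombinant enzyme made in-house. Substrate pNPP in 50 mM 3,3-dimethylglutarate buffer, pH 7.0, with 1 mM EDTA and 150 mM NaCl, at 25 °C, screened in 96-well format. p-Nitrophenol product read at 405 nm. Non-enzymatic pNPP hydrolysis was corrected using a control without enzyme.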

Experiment [3] addresses T2, Tyrosine-protein phosphatase non-receptor type 22 (Homo sapiens, UniProt Q9Y2R2).
T2 sequence (Q9Y2R2 whole entry): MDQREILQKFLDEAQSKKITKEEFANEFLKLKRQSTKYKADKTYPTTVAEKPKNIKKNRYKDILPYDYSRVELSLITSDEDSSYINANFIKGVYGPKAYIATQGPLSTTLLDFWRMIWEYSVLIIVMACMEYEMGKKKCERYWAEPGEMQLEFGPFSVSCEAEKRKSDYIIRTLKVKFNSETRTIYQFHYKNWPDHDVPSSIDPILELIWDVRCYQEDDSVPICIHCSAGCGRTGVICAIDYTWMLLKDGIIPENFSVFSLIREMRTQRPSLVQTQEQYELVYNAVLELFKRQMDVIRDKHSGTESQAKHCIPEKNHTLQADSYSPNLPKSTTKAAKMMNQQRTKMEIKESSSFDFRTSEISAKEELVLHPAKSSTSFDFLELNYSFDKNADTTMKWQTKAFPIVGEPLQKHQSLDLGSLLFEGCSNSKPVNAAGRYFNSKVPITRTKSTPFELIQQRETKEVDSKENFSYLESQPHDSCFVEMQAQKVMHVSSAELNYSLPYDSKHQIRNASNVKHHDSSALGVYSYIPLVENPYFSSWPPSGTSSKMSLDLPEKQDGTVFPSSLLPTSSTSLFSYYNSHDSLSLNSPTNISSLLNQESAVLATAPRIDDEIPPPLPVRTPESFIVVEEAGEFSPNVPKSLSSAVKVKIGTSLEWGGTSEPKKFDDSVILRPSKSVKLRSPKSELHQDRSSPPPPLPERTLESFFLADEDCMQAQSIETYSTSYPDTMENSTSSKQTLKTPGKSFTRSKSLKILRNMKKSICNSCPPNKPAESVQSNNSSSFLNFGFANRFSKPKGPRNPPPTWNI
The experiment in a line: Inhibition of recombinant LYP (unknown origin) using pNPP as substrate by spectrophotometric method. The method, boiled down: as §1

For experiment [4], the target named is T3, Tyrosine-protein phosphatase non-receptor type 1 (Homo sapiens, UniProt P18031).
T3 sequence (P18031 whole entry): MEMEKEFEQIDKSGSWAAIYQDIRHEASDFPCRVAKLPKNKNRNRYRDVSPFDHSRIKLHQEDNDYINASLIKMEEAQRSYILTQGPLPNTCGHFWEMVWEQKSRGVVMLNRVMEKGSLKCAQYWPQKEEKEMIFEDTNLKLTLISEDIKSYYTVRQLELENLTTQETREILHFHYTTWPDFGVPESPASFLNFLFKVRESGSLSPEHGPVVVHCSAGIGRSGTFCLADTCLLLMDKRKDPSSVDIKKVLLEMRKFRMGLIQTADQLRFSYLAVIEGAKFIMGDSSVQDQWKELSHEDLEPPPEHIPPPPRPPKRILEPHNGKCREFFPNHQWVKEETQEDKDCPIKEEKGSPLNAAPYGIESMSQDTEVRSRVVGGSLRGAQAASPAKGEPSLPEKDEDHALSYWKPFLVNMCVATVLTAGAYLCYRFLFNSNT
The experiment in a line: Inhibition of recombinant PTP1B (unknown origin) using pNPP as substrate by spectrophotometric method. The method, boiled down: as §1

Experiment [5] deals with T4, Receptor-type tyrosine-protein phosphatase C (Homo sapiens, UniProt P08575).
T4 sequence (P08575 whole entry): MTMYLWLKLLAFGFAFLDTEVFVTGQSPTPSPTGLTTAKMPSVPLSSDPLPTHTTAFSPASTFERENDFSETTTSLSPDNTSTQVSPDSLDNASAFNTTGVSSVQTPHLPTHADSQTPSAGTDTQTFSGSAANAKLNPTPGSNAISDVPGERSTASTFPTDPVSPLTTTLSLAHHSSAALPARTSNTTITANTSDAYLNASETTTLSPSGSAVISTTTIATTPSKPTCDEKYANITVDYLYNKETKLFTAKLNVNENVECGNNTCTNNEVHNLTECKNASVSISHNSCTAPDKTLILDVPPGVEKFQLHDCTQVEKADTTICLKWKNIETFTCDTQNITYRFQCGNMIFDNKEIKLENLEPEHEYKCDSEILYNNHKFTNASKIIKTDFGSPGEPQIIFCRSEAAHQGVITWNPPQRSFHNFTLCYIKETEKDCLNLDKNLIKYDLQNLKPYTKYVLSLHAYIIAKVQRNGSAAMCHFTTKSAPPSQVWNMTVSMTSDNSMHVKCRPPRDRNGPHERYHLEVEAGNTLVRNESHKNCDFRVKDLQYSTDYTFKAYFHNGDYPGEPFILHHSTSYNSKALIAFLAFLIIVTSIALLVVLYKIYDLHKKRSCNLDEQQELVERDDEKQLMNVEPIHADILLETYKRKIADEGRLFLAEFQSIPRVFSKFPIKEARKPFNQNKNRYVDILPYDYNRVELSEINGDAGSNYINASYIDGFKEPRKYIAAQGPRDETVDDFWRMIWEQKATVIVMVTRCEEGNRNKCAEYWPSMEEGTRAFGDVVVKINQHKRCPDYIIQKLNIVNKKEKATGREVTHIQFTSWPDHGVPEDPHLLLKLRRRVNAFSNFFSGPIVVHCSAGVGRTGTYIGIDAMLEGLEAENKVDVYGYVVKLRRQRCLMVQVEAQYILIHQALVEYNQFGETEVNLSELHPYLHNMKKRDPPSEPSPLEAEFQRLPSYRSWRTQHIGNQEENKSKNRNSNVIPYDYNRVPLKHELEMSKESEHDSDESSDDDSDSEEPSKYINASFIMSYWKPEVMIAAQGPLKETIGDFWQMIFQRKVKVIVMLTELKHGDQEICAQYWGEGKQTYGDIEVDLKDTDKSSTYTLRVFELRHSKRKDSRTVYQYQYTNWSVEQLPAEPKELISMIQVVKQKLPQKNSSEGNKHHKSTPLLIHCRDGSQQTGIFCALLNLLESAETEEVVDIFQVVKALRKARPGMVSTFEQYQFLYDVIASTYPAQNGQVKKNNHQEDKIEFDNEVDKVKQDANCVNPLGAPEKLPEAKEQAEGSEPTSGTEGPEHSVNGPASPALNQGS
The experiment in a line: Inhibition of recombinant CD45 (unknown origin) using pNPP as substrate by spectrophotometric method. The method, boiled down: as §1

In experiment [6] the target is Tyrosine-protein phosphatase non-receptor type 13 (Homo sapiens, UniProt Q12923). In words: Inhibition of recombinant FAP1 (unknown origin) using pNPP as substrate by spectrophotometric method. In outline:
as §1

Chain of Tyrosine-protein phosphatase non-receptor type 13 (Q12923 whole entry): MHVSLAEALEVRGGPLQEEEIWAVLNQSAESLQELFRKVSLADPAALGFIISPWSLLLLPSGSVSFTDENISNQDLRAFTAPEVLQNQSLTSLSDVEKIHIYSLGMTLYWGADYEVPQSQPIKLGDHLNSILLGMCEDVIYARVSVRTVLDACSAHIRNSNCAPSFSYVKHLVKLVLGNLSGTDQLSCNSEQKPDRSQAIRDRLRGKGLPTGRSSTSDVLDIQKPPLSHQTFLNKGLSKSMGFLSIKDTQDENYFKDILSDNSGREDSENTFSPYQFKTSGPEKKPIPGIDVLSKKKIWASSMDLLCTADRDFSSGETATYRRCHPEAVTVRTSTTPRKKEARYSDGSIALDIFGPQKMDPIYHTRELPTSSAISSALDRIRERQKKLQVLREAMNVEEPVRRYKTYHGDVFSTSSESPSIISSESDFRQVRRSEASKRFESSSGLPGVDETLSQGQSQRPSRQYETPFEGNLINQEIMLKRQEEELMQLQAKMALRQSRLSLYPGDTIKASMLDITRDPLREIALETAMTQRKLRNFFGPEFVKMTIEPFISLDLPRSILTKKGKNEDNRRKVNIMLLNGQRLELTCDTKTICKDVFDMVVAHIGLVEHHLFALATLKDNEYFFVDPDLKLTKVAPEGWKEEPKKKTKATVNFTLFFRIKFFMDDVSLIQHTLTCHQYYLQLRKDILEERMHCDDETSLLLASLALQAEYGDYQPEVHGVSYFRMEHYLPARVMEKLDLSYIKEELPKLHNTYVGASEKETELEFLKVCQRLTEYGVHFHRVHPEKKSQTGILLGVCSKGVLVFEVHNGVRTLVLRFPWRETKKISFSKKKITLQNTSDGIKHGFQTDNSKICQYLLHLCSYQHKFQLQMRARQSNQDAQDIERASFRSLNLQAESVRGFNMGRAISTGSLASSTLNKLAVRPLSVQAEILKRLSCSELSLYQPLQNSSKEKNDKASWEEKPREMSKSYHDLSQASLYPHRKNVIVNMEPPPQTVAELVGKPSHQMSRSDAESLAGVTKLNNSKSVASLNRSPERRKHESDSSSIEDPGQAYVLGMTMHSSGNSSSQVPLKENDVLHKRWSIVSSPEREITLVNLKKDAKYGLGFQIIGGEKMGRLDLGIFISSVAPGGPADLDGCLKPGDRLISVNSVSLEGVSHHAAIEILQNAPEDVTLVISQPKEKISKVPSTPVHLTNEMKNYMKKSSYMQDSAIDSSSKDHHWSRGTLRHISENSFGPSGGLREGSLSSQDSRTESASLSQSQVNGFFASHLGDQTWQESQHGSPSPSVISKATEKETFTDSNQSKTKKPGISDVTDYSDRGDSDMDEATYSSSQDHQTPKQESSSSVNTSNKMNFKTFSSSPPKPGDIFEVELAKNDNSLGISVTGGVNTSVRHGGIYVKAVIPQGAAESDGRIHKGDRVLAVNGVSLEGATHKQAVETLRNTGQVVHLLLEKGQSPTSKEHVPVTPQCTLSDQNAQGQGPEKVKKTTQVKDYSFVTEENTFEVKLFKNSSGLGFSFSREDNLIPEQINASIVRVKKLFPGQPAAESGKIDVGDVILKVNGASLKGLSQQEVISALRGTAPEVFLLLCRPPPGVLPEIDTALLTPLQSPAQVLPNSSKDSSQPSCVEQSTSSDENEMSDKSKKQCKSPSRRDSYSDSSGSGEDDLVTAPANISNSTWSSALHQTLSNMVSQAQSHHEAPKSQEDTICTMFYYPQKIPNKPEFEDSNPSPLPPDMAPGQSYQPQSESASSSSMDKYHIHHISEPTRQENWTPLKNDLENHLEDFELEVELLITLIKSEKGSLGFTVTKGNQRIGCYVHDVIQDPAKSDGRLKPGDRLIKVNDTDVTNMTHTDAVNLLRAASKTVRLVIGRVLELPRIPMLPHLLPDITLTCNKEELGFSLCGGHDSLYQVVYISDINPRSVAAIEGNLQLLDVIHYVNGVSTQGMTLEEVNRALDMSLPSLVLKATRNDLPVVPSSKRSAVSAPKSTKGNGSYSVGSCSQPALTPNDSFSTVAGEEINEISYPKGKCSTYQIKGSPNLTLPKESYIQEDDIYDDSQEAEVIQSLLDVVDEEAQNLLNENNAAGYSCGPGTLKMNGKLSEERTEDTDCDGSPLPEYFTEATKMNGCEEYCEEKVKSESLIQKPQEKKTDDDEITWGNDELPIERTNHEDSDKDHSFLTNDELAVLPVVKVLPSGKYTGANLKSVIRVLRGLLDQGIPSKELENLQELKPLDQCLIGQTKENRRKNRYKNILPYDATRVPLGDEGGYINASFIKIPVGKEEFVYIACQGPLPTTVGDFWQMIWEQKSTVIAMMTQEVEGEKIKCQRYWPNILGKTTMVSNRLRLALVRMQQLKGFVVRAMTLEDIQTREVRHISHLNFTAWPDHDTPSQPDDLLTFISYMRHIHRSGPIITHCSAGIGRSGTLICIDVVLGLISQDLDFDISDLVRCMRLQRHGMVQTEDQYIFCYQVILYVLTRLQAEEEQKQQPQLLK

On to `Cc1ccc(O)c(C(O)(C(F)(F)F)C(F)(F)F)c1`, for which the IC50 (in general, the midpoint of a concentration-inhibition curve) is 202 µM in experiment [1]; 180 µM in experiment [2]; 303 µM in experiment [3]; 360 µM in experiment [4]; 207 µM in experiment [5]; 454 µM in experiment [6].

For the compound `O=C(COc1ccc2cc(C(O)(C(F)(F)F)C(F)(F)F)c(O)cc2c1)NC1c2ccccc2-c2ccccc21`, the IC50 was 6.9 µM in experiment [1]; 9.4 µM in experiment [2]; 7.5 µM in experiment [3]; 13.8 µM in experiment [4]; 6.6 µM in experiment [5]; 5.6 µM in experiment [6].

Turning to `CCCNC(=O)COc1ccc2cc(C(O)(C(F)(F)F)C(F)(F)F)c(O)cc2c1`, the IC50 in experiment [1], in experiment [2], in experiment [3], in experiment [4], in experiment [5] and in experiment [6] was above 20 µM in each case.

`Oc1c(-c2ccccc2)cccc1C(O)(C(F)(F)F)C(F)(F)F`: the half-maximal inhibitory concentration (IC50) in experiment [1] is 136 µM; in experiment [2], 148 µM; in experiment [3] it was 268 µM; in experiment [4], 422 µM; in experiment [5], 157 µM; in experiment [6], 449 µM.

For `O=C(COc1ccc2cc(C(O)(C(F)(F)F)C(F)(F)F)c(O)cc2c1)Nc1nc2ccccc2s1`, the IC50 in experiment [1] is 12.8 µM; in experiment [2], 2.6 µM; in experiment [3], 14.3 µM; in experiment [4], above 20 µM; in experiment [5] it was 10.9 µM; in experiment [6], 9.9 µM.

With `Oc1cc(-c2ccccc2)ccc1C(O)(C(F)(F)F)C(F)(F)F`, the IC50 in experiment [1], in experiment [2], in experiment [3], in experiment [4], in experiment [5] and in experiment [6] was above 500 µM in each case.

Consider `OC(c1ccccc1)(C(F)(F)F)C(F)(F)F`, for which the IC50 in experiment [1], in experiment [2], in experiment [3], in experiment [4], in experiment [5] and in experiment [6] was above 500 µM each time.

For `O=C(COc1ccc2cc(C(O)(C(F)(F)F)C(F)(F)F)c(O)cc2c1)Nc1ccccc1`, the IC50 in experiment [1] was 19 µM; in experiment [2] it was 14.4 µM; in experiment [3], above 20 µM; in experiment [5], above 20 µM; in experiment [6] it was above 20 µM.

On to `O=C(COc1ccc2cc(C(O)(C(F)(F)F)C(F)(F)F)c(O)cc2c1)NCc1ccc(F)cc1`, for which the IC50 in experiment [1], in experiment [2], in experiment [3], in experiment [4], in experiment [5] and in experiment [6] was above 20 µM throughout.

For `Oc1cc2ccccc2cc1C(O)(C(F)(F)F)C(F)(F)F`, the IC50 came to 115 µM in experiment [1]; 106 µM in experiment [2]; 134 µM in experiment [3]; 260 µM in experiment [4]; 112 µM in experiment [5]; 128 µM in experiment [6].

In the case of `O=C(COc1ccc2cc(C(O)(C(F)(F)F)C(F)(F)F)c(O)cc2c1)Nc1ccc(-c2ccccc2)cc1`, the IC50 in experiment [1] is 3.5 µM; in experiment [2], 4.8 µM; in experiment [3], above 20 µM; in experiment [4], above 20 µM; in experiment [5], 3.4 µM; in experiment [6] it was 2.8 µM.

In the case of `Oc1ccc(-c2ccccc2)cc1C(O)(C(F)(F)F)C(F)(F)F`, the IC50 in experiment [1] is 392 µM; in experiment [2], 351 µM; in experiment [3], above 500 µM; in experiment [4], above 500 µM; in experiment [5] it was above 500 µM; in experiment [6], above 500 µM.

In the case of `O=C(COc1ccc2cc(C(O)(C(F)(F)F)C(F)(F)F)c(O)cc2c1)NCCc1ccc(Cl)cc1Cl`, the IC50 in experiment [1] came to 6.7 µM; in experiment [2], 5.1 µM; in experiment [3] it was 6.9 µM; in experiment [4], 12.6 µM; in experiment [5], 5.2 µM; in experiment [6], 4.3 µM.

With `O=C(COc1ccc2cc(C(O)(C(F)(F)F)C(F)(F)F)c(O)cc2c1)NC1CC1`, the IC50 in experiment [1], in experiment [2], in experiment [3], in experiment [4], in experiment [5] and in experiment [6] was above 20 µM in each case.

Regarding `O=C(COc1ccc2cc(C(O)(C(F)(F)F)C(F)(F)F)c(O)cc2c1)N1c2ccccc2Sc2ccccc21`, the IC50 in experiment [1] was 3.2 µM; in experiment [2], 2.9 µM; in experiment [3], 3.4 µM; in experiment [4] it was 6.6 µM; in experiment [5], 2.8 µM; in experiment [6], 2.2 µM.
